This passage reports Tm and folding enthalpy results from the array DNA melting data of Ke et al. (doi:10.1101/2024.01.08.574731).

Data set [1] can be described thus: melting temperature; fluorescence melt of hairpins on a sequencing array, two-state fit, raised by 9.35 °C to match UV melts. The conditions noted are these: sodium 0.088 M. Put shortly:
(§1)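 Folding enthalpy and melting temperature come from bootstrapped two-state fits to Cy3 fluorescence of library hairpins carrying annealed Cy3 and quencher oligos on a sequenced MiSeq flow cell. Imaging was done in 50 mM Na-HEPES pH 8.0, 25 mM NaCl, stepping by 2.5 °C up to 60 °C, and signals were normalised to pre-quench Cy3 and to control constructs. Results of four replicates were combined by inverse variance, and fitted temperatures were raised by 9.35 °C to match UV melts.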

Data set [2] is described as follows: folding enthalpy; higher = less favourable; fluorescence melt of hairpins on a sequencing array, two-state fit. Particulars: sodium 0.088 M. The method, boiled down: as §1

With GCATGTCGAAAGACGTGC (((.(((....))).))), the Tm in data set [1] came out at 65.6 °C. The folding enthalpy in data set [2] is -36.8 kcal/mol.

With GCATGTGGAAACACACGC ((.((((....)))).)), the Tm in data set [1] amounted to 46 °C. In data set [2], the folding enthalpy is -25.8 kcal/mol.

GCATGTGGAAACGCATGC (((((.(....).))))): the Tm in data set [1] was 55.9 °C. In addition, the folding enthalpy in data set [2] is -44.7 kcal/mol.

In the case of GCATGTGGAAACGTATGC ((((..(....)..)))), the Tm in data set [1] was 41 °C. The folding enthalpy in data set [2] is -26.3 kcal/mol.

Take GCATTACGAAAGTAGTGC (((.(((....))).))): the Tm in data set [1] came to 52.4 °C. For the same sequence, the folding enthalpy in data set [2] was -31.7 kcal/mol.

As to GCATTCCGAAAGGAGTGC (((.(((....))).))), in data set [1], the Tm worked out at 58.4 °C. Also, the folding enthalpy in data set [2] was -40 kcal/mol.

Turning to GCATTCGAAAGAAAATGC ((((((....)))..))), in data set [1], the Tm was determined as 34.6 °C. The folding enthalpy in data set [2] is -24.8 kcal/mol.

With GCATTCGGAAACGAATAC (.(((((....))))).), the Tm in data set [1] turned out to be 37 °C. For the same sequence, the folding enthalpy in data set [2] is -19.8 kcal/mol.

For the sequence GCATTGCGAAAGCATCGC ((..(((....)))..)), in data set [1], the Tm worked out at 52.9 °C. Also, the folding enthalpy in data set [2] is -11.8 kcal/mol.

Turning to GCATTGCGAAAGCATGGC ((..(((....)))..)), in data set [1], the Tm worked out at 45.8 °C. In data set [2], the folding enthalpy was -19.9 kcal/mol.

Turning to GCATTGCGAAAGCCACGC ((.(.((....)).).)), the Tm in data set [1] was found to be 38.2 °C. For the same sequence, the folding enthalpy in data set [2] is -8.66 kcal/mol.

In the case of GCATTGCGAAAGCGCTGC (((..((....))..))), in data set [1], the Tm was found to be 45.7 °C. Also, in data set [2], the folding enthalpy was -18.8 kcal/mol.

Consider GCATTGCGAAAGCGGTGC (((..((....))..))), for which the Tm in data set [1] is 58.8 °C. Besides, the folding enthalpy in data set [2] was -22.3 kcal/mol.

Take GCATTGCGAAAGCTATGC ((((.((....)).)))): the Tm in data set [1] was 62.5 °C. In data set [2], the folding enthalpy was -38.9 kcal/mol.

Take GCATTTGGAAACAAACGC ((.((((....)))).)): the Tm in data set [1] was found to be 37.2 °C. For the same sequence, the folding enthalpy in data set [2] was -30.1 kcal/mol.

Consider GCATTTGGAAACGAATGC (((((.(....).))))), for which, in data set [1], the Tm came to 49 °C. In addition, the folding enthalpy in data set [2] is -41.8 kcal/mol.

For GCATTTTCGAAAGAATGC (((..(((....)))))), the Tm in data set [1] came out at 35.5 °C. In data set [2], the folding enthalpy was -28.4 kcal/mol.

With GCCAAACGAAAGTTCGGC (((.(((....))).))), the Tm in data set [1] was 51.3 °C. Moreover, the folding enthalpy in data set [2] is -36.8 kcal/mol.

As to GCCAACACGAAAGTGGGC (((..(((....)))))), the Tm in data set [1] was 52.7 °C. Further, the folding enthalpy in data set [2] was -24.9 kcal/mol.

For GCCAACCCGAAAGGGGGC (((..(((....)))))), the Tm in data set [1] worked out at 51.8 °C. For the same sequence, the folding enthalpy in data set [2] was -18.8 kcal/mol.

GCCAACCGAAAGGTGGGC (((.(((....))).))): the Tm in data set [1] came out at 68.4 °C. In addition, in data set [2], the folding enthalpy is -40.6 kcal/mol.

Regarding GCCAACGAAAGTTAGGGC ((((((....)))..))), the Tm in data set [1] came to 46.6 °C. Moreover, the folding enthalpy in data set [2] was -23.5 kcal/mol.

As to GCCAACGAAAGTTATGGC ((((((....)))..))), the Tm in data set [1] worked out at 45.7 °C. In addition, in data set [2], the folding enthalpy was -30.7 kcal/mol.

Consider GCCAACGGAAACGTCAGC ((..(((....)))..)), for which the Tm in data set [1] was 28.3 °C. For the same sequence, the folding enthalpy in data set [2] is -12.1 kcal/mol.

In the case of GCCAAGAAATTGGC (((((....))))), the Tm in data set [1] came out at 52.3 °C. Moreover, the folding enthalpy in data set [2] is -21.6 kcal/mol.

GCCAAGCCGAAAGGCGGC (((..(((....)))))): the Tm in data set [1] worked out at 64.2 °C. The folding enthalpy in data set [2] is -16.1 kcal/mol.

Consider GCCAAGCGAAAGCCGGGC (((..((....))..))), for which the Tm in data set [1] amounted to 57.7 °C. In addition, the folding enthalpy in data set [2] was -22.4 kcal/mol.

In the case of GCCAAGCGAAAGCGGGGC (((..((....))..))), the Tm in data set [1] stood at 68.3 °C. Besides, the folding enthalpy in data set [2] is -28.6 kcal/mol.

On to GCCAAGCGAAAGCGTTGC ((.(.((....)).).)), for which, in data set [1], the Tm turned out to be 40.1 °C. Also, the folding enthalpy in data set [2] is -11.6 kcal/mol.

GCCAAGCGAAAGCTTTGC ((.((((....)))).)): the Tm in data set [1] is 53.4 °C. Besides, in data set [2], the folding enthalpy is -21.4 kcal/mol.

GCCAAGGGAAACCCTAGC ((.(.((....)).).)): in data set [1], the Tm came out at 28.8 °C. For the same sequence, in data set [2], the folding enthalpy was -17.6 kcal/mol.

For GCCAATGAAAATTGGC ((((((....)))))), the Tm in data set [1] worked out at 59.9 °C. Further, in data set [2], the folding enthalpy was -30.7 kcal/mol.

With GCCAATGGAAACATTAGC ((.((((....)))).)), the Tm in data set [1] stood at 32.1 °C. In addition, the folding enthalpy in data set [2] was -17.4 kcal/mol.

For GCCAATGGAAACGTTGGC (((((.(....).))))), in data set [1], the Tm was found to be 53.7 °C. The folding enthalpy in data set [2] was -49.3 kcal/mol.

GCCACCCGAAAGGGAGGC (((.(((....))).))): the Tm in data set [1] is 67.8 °C. Besides, the folding enthalpy in data set [2] is -44.3 kcal/mol.

With GCCACCCGAAAGGGGGC (((.(((....)))))), in data set [1], the Tm is 68.5 °C. Moreover, the folding enthalpy in data set [2] is -22.8 kcal/mol.

Take GCCACCGAAAGGTCAGGC ((((((....)))..))): the Tm in data set [1] worked out at 48.4 °C. Moreover, in data set [2], the folding enthalpy is -23.1 kcal/mol.
